Reference: ChEMBL document CHEMBL4043244, “Diverse amide analogs of sulindac for cancer treatment and prevention” (Bioorg Med Chem Lett, 2017)

Assays:
Type in all cases: functional
HT-29 = test: Growth inhibition of human HT-29 cells after 72 hrs by CellTiter-Glo reagent based assay; settings: HT-29, 72 h
Method in brief: (§1)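 Cancer cell lines (PC3 prostate, HT29 colorectal carcinoma, MDA-MB-231 breast) were screened by quantitative high-throughput screening in whole cells, and CC50 values were derived.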

PC-3 = test: Growth inhibition of human PC3 cells after 72 hrs by CellTiter-Glo reagent based assay; settings: PC-3, 72 h; method in brief: as §1
MDA-MB-231 = test: Growth inhibition of human MDA-MB-231 cells after 72 hrs by CellTiter-Glo reagent based assay; settings: MDA-MB-231, 72 h; method in brief: as §1

Row | Compound | CC50 (HT-29) | CC50 (PC-3) | CC50 (MDA-MB-231)
1 | CC1=C(CC(=O)NCc2ccco2)c2cc(F)ccc2/C1=C\c1nc2ccccc2s1 | 5.48 µM | 26.4 µM | 6.7 µM
2 | COc1cc(/C=C2/C(C)=C(CC(=O)NCCC(C)C)c3cc(F)ccc32)cc(OC)c1OC | 5.24 µM | 8.2 µM | 8.73 µM
3 | CCN(CC)CCN(CC)C(=O)CC1=C(C)/C(=C/c2ccc(SC)cc2)c2ccc(F)cc21 | 1.83 µM | 6.21 µM | 5.22 µM
4 | CSc1ccc(/C=C2/C(C)=C(CC(=O)NCCCN(C)C)c3cc(F)ccc32)cc1 | 2.46 µM | 6.99 µM | 5.18 µM
5 | CC1=C(CC(=O)NCc2ccccc2)c2cc(F)ccc2/C1=C\c1ccncc1 [CP-461 FREE BASE] | 2.14 µM | 5.71 µM | 3.68 µM
6 | CSc1ccc(/C=C2/C(C)=C(CC(=O)NCCC(C)C)c3cc(F)ccc32)cc1 | > 50 µM | > 50 µM | > 50 µM
7 | CSc1ccc(/C=C2/C(C)=C(CC(=O)N(C)CCN(C)S(=O)(=O)c3ccc(C)cc3)c3cc(F)ccc32)cc1 | 12.9 µM | > 50 µM | > 50 µM
8 | CCS(=O)(=O)N(C)CCN(C)C(=O)CC1=C(C)/C(=C/c2ccc(SC)cc2)c2ccc(F)cc21 | 4.2 µM | 14.3 µM | 10.1 µM
9 | CCN(CC)CCNC(=O)CC1=C(C)/C(=C/c2ccc([S+](C)[O-])cc2)c2ccc(F)cc21 (configuration not stated) | 19.8 µM | > 50 µM | > 50 µM
10 | CCN1CCC[C@H]1CNC(=O)CC1=C(C)/C(=C/c2ccc([S+](C)[O-])cc2)c2ccc(F)cc21 (some centres not stated) | 19 µM | > 50 µM | > 50 µM
11 | COc1cc(/C=C2/C(C)=C(CC(=O)NCCN3CCCC3)c3cc(F)ccc32)cc(OC)c1OC | 13.4 µM | 46.5 µM | 41.1 µM
12 | CCNCCN(CC)C(=O)CC1=C(C)/C(=C/c2ccc(SC)cc2)c2ccc(F)cc21 | 2.54 µM | 6.56 µM | 6.65 µM
13 | CSc1ccc(/C=C2/C(C)=C(CC(=O)NCCN3CCCCC3)c3cc(F)ccc32)cc1 | 1.65 µM | 5.36 µM | 5.42 µM
14 | COC(=O)[C@@H](C)NC(=O)CC1=C(C)/C(=C/c2ccc(SC)cc2)c2ccc(F)cc21 | 16.2 µM | 44.2 µM | 32 µM
15 | CSc1ccc(/C=C2/C(C)=C(CC(=O)NCc3cccnc3)c3cc(F)ccc32)cc1 | 4.83 µM | 18.5 µM | 7.36 µM
16 | CSc1ccc(/C=C2/C(C)=C(CC(=O)NCCN3CCNCC3)c3cc(F)ccc32)cc1 | 2.98 µM | 6.66 µM | 7.66 µM
17 | CCN(CC)CCN(CC)C(=O)CC1=C(C)/C(=C/c2ccc([S+](C)[O-])cc2)c2ccc(F)cc21 (configuration not stated) | 18.4 µM | > 50 µM | > 50 µM
18 | CSc1ccc(/C=C2/C(C)=C(CC(=O)NCc3cccs3)c3cc(F)ccc32)cc1 | 2.16 µM | 11 µM | 5.66 µM
19 | CC1=C(CC(=O)N2CCN(CCCN(C)C)CC2)c2cc(F)ccc2/C1=C\c1ccc([S+](C)[O-])cc1 (configuration not stated) | 23.8 µM | > 50 µM | 46.2 µM
20 | COc1cc(/C=C2/C(C)=C(CC(=O)N3CCC[C@H]3CN3CCCC3)c3cc(F)ccc32)cc(OC)c1OC | 4.22 µM | 12.3 µM | 11.1 µM

Row | Compound | CC50 (HT-29) | CC50 (PC-3) | CC50 (MDA-MB-231)
21 | CCN(CC)CCCNC(=O)CC1=C(C)/C(=C/c2ccc([S+](C)[O-])cc2)c2ccc(F)cc21 (configuration not stated) | 27.1 µM | > 50 µM | > 50 µM
22 | CSc1ccc(/C=C2/C(C)=C(CC(=O)NCCC3CCCN3C)c3cc(F)ccc32)cc1 (configuration not stated) | 1.41 µM | 4.33 µM | 3.75 µM
23 | CC1=C(CC(=O)N(CCCNC(C)C)C(C)C)c2cc(F)ccc2/C1=C\c1ccc([S+](C)[O-])cc1 (configuration not stated) | 16.3 µM | 48.3 µM | > 50 µM
24 | CC1=C(CC(=O)N(C)CCN(C)S(=O)(=O)c2ccccc2)c2cc(F)ccc2/C1=C\c1ccc([S+](C)[O-])cc1 (configuration not stated) | 6.09 µM | 8.2 µM | 12.2 µM
25 | CCN1CCC[C@H]1CNC(=O)CC1=C(C)/C(=C/c2nc3ccccc3s2)c2ccc(F)cc21 | 1.66 µM | 7.72 µM | 5.58 µM
26 | CSc1ccc(/C=C2/C(C)=C(CC(=O)N(C)CCCN(C)C)c3cc(F)ccc32)cc1 | 2.18 µM | 6.98 µM | 5.41 µM
27 | CSc1ccc(/C=C2/C(C)=C(CC(=O)N(C)CCN(C)S(C)(=O)=O)c3cc(F)ccc32)cc1 | 4.04 µM | 15.5 µM | 11.6 µM
28 | CCNCCCN(CC)C(=O)CC1=C(C)/C(=C/c2ccc(SC)cc2)c2ccc(F)cc21 | 1.38 µM | 3.92 µM | 3.03 µM
29 | CSc1ccc(/C=C2/C(C)=C(CC(=O)N3CCNCC3)c3cc(F)ccc32)cc1 | 2.47 µM | 6.5 µM | 3.69 µM
30 | CC1=C(CC(=O)NCc2ccccc2)c2cc(F)ccc2/C1=C\c1nc2ccccc2s1 | 23.6 µM | > 50 µM | 19.6 µM
31 | CSc1ccc(/C=C2/C(C)=C(CC(=O)N3CCN(C)CC3)c3cc(F)ccc32)cc1 | 4.29 µM | 13.4 µM | 11.5 µM
32 | CCN(CC)CCN(C)C(=O)CC1=C(C)/C(=C/c2ccc([S+](C)[O-])cc2)c2ccc(F)cc21 (configuration not stated) | 24 µM | > 50 µM | > 50 µM
33 | CC1=C(CC(=O)NCCCN(C)C)c2cc(F)ccc2/C1=C\c1ccc([S+](C)[O-])cc1 (configuration not stated) | 33.3 µM | > 50 µM | > 50 µM
34 | CC1=C(CC(=O)N(C)CCN(C)S(=O)(=O)c2ccc3ccccc3c2)c2cc(F)ccc2/C1=C\c1ccc([S+](C)[O-])cc1 (configuration not stated) | 6.35 µM | 7.52 µM | 32.1 µM
35 | CCNCCCN(CC)C(=O)CC1=C(C)/C(=C/c2ccc([S+](C)[O-])cc2)c2ccc(F)cc21 (configuration not stated) | 17.5 µM | > 50 µM | > 50 µM
36 | CSc1ccc(/C=C2/C(C)=C(CC(=O)N(CCCNC(C)C)C(C)C)c3cc(F)ccc32)cc1 | 2.3 µM | 4.9 µM | 3.92 µM
37 | CNCCN(C)C(=O)CC1=C(C)/C(=C/c2ccc(SC)cc2)c2ccc(F)cc21 | 2.8 µM | 6.75 µM | 5.84 µM
38 | CSc1ccc(/C=C2/C(C)=C(CC(=O)N(C)CCN(C)S(=O)(=O)c3cccc4ccccc34)c3cc(F)ccc32)cc1 | 16.2 µM | > 50 µM | > 50 µM
39 | CSc1ccc(/C=C2/C(C)=C(CC(=O)N3CCC(N4CCCCC4)CC3)c3cc(F)ccc32)cc1 | 1.06 µM | 4.06 µM | 2.61 µM
40 | CNCCN(C)C(=O)CC1=C(C)/C(=C/c2cc(OC)c(OC)c(OC)c2)c2ccc(F)cc21 | 8.05 µM | 23.1 µM | 17 µM

Row | Compound | CC50 (HT-29) | CC50 (PC-3) | CC50 (MDA-MB-231)
41 | CC1=C(CC(=O)N(C)CCN(C)C(=O)[C@@H](N)C(C)C)c2cc(F)ccc2/C1=C\c1ccc([S+](C)[O-])cc1 (some centres not stated) | 30.2 µM | > 50 µM | > 50 µM
42 | CC1=C(CC(=O)N2CCC[C@H]2CN2CCCC2)c2cc(F)ccc2/C1=C\c1nc2ccccc2s1 | 1.58 µM | 4.25 µM | 3.61 µM
43 | CSc1ccc(/C=C2/C(C)=C(CC(=O)NCc3ccccc3)c3cc(F)ccc32)cc1 | 1.52 µM | 16.4 µM | 3.61 µM
44 | CC1=C(CC(=O)N(C)CCN(C)S(C)(=O)=O)c2cc(F)ccc2/C1=C\c1ccc([S+](C)[O-])cc1 (configuration not stated) | 12.4 µM | 42.6 µM | 12.5 µM
45 | CSc1ccc(/C=C2/C(C)=C(CC(=O)N(C)CCN(C)C(=O)[C@@H](N)C(C)C)c3cc(F)ccc32)cc1 | 3.72 µM | 7.08 µM | 7.33 µM
46 | COc1cc(/C=C2/C(C)=C(CC(=O)NCCN(C)C)c3cc(F)ccc32)cc(OC)c1OC | 6.22 µM | 18.3 µM | 15.1 µM
47 | CNCCCN(C)C(=O)CC1=C(C)/C(=C/c2ccc([S+](C)[O-])cc2)c2ccc(F)cc21 (configuration not stated) | > 50 µM | > 50 µM | > 50 µM
48 | COc1cc(/C=C2/C(C)=C(CC(=O)N(C)CCN(C)C)c3cc(F)ccc32)cc(OC)c1OC | 4.68 µM | 11.4 µM | 10.8 µM
49 | CC1=C(CC(=O)NCCC(C)C)c2cc(F)ccc2/C1=C\c1ccc([S+](C)[O-])cc1 (configuration not stated) | 17.7 µM | 20.2 µM | 27.7 µM
50 | CSc1ccc(/C=C2/C(C)=C(CC(=O)NCc3ccc(N(C)C)cc3)c3cc(F)ccc32)cc1 | > 50 µM | > 50 µM | > 50 µM
51 | CSc1ccc(/C=C2/C(C)=C(CC(=O)NCc3ccco3)c3cc(F)ccc32)cc1 | 2.08 µM | 13 µM | 3.4 µM
52 | COC(=O)[C@H](Cc1cnc[nH]1)NC(=O)CC1=C(C)/C(=C/c2ccc(SC)cc2)c2ccc(F)cc21 | 23 µM | > 50 µM | > 50 µM
53 | CC1=C(CC(=O)NCCN(C)C)c2cc(F)ccc2/C1=C\c1ccc(S(C)(=O)=O)cc1 | 12.7 µM | > 50 µM | 37.5 µM
54 | CCN1CCC[C@H]1CNC(=O)CC1=C(C)/C(=C/c2ccc(SC)cc2)c2ccc(F)cc21 | 1.16 µM | 4.64 µM | 3.72 µM
55 | CC1=C(CC(=O)NCc2ccco2)c2cc(F)ccc2/C1=C\c1ccc([S+](C)[O-])cc1 (configuration not stated) | 1 µM | > 50 µM | 2.73 µM
56 | CC1=C(CC(=O)N(C)CCN(C)S(=O)(=O)c2ccc(C)cc2)c2cc(F)ccc2/C1=C\c1ccc([S+](C)[O-])cc1 (configuration not stated) | 6.18 µM | 11 µM | 17.8 µM
57 | CCS(=O)(=O)N(C)CCN(C)C(=O)CC1=C(C)/C(=C/c2ccc([S+](C)[O-])cc2)c2ccc(F)cc21 (configuration not stated) | 42.6 µM | > 50 µM | > 50 µM
58 | CC1=C(CC(=O)N2CCC(N3CCCCC3)CC2)c2cc(F)ccc2/C1=C\c1ccc([S+](C)[O-])cc1 (configuration not stated) | > 50 µM | > 50 µM | > 50 µM
59 | CNCCCN(C)C(=O)CC1=C(C)/C(=C/c2ccc(SC)cc2)c2ccc(F)cc21 | 2.9 µM | 7.65 µM | 7.66 µM
